B1: tRNA (parent)
chain: GUUCCGUUGGCGUAAUGGUAACGCGUCUCCCUCCUAAGGAGAAGACUGCGGGUUCGAGUCCCGUACGGAACG

Fewer inactive variants are shown than the library holds.

In the series the parent is B1. Nature of the series: yeast fitness relative to wild type (ratio to wild type); higher = fitter; tRNA-Arg(CCU), competitive growth, 37 C, YPD. The method, boiled down: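 Variants of the tRNA-Arg(CCU) gene were chemically synthesised with a 3% per-site mutation rate across 69 sites and placed at the native genomic locus in Saccharomyces cerevisiae. Six parallel replicates of the pooled strains were competed in YPD at 37°C for 24 hours, and gene amplicons from the start and end populations were read by 100-nucleotide paired-end sequencing. Darwinian fitness relative to wild type was derived from changes in genotype frequencies. Genotypes required ≥ 100 starting reads, and estimates < 0.5 were set to 0.5.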
As to GUUCCGUUGGCGAAAUGGUAACGCGUCUCCCUCCUAAGGAGAAGAAUGCGGGUUCGAGUCCCGUACGGAACG [U13A C46A], the yeast fitness worked out at 0.979.

GUUCCGUUGGCGUAAUGGUAGCGCGUCUCGCUCCUAAGGAGAAGACUGCGGGUGCGAGUCCCGUGCGUACCG [A21G C30G U54G A65G G68U A70C]: the yeast fitness is at most 0.5.

With GUUCCGUUGGCGAAAUGGUAACGCGUUUCCCUCCUAAGGAGAAGACUGCGGGUUCGAGUCCUGUACGGAACG [U13A C27U C62U], the yeast fitness worked out at 0.786.

With GUUCCGUUGGCGUAAUGGUAACGCGUCUCCCUCCCAAGCAGAAGACAGCGGGUUCGAGUCCCGUACGGAACG [U35C G39C U47A], the yeast fitness was at most 0.5.

On to GUUCCGUUGGCGUAAUGGUAACGCGUCUUCCUCCUCAGGAGAAGAUUGCGGGAUCGAGUCCCGUACGGAACG [C29U A36C C46U U53A], for which the yeast fitness is at most 0.5.

For the variant GUUUCGUUGGCGUUAUGGUAACGCGUCUCACUCCUAAGGAGAAGACUGCGGGUGCGAGUCCCGUCCGGAACG [C4U A14U C30A U54G A65C], the yeast fitness is 0.634.

Take GUUCCGUUGGCGUAAUGGUAACGCGUGUCGCUCCUAAGGAGAAGACUGCGGGUUCGAGUCCCGGACGGAACG [C27G C30G U64G]: the yeast fitness was at most 0.5.

In the case of GUUGCGUUGGCGUAAUGGUAACGCGUCUACCACCUAAGGAGAAGCCUGCGGGUUCGAGUCCCGUCCGGAACG [C4G C29A U32A A45C A65C], the yeast fitness was at most 0.5.

For GCUCCGUUGGCGUAAUGGUAACGCGUCUCCCUCCUAAGGAGAGGACUGAGGGUUCGUGUCCCGUACGGAACG [U2C A43G C49A A57U], the yeast fitness is at most 0.5.

As for GUUCCGUUGACGUAAUGGUAACGCGUCUCCCUCCUAAGGAGAAGACUGCGGGUUCGUGUCCCGUCCGGAGCG [G10A A57U A65C A70G], the yeast fitness was at most 0.5.

For the variant GUUUCGUUGGCGUAAUGGUAACGCGUCUCCCUCCUAAGGAGAAGACUGCGGGUUCGAGUCCCGUAUGGUACG [C4U C66U A69U], the yeast fitness was 0.677.

Regarding GGUCCGUUGGCGUACUGGUAACGCGUCUCCCUCCUAAGGAGAAGACGGCGGGUUCGAGUCCCGUACGGCACG [U2G A15C U47G A69C], the yeast fitness was at most 0.5.

GUUCCGUUGCCGUAAAGGUAACGCGUCUCUCUCCUAAGGAGAAGACUGCGGGUUCGAGUCCCGUACGGAACG [G10C U16A C30U]: the yeast fitness amounted to 0.54.

Take GUUCCGUUGGCGUAAUGGUAAGGCGUCUCCCUCCUAAGGAGGAGACUGUGGGUUCGAGUCCCGUACGGAACG [C22G A42G C49U]: the yeast fitness is 0.712.

In the case of GUUCCGUUGGCGUAAUGGUAAUGCGUCUCCCCCCUAAGGAGAAGAGUGCGGGGUCGAGUCCCGUACGCAACG [C22U U32C C46G U53G G68C], the yeast fitness is 0.544.

With GUUCCGAUGGCCUGAUGGUACCGUGUCUCCCUCCUAAAGAGAAGACUGCGGGUCCGAGUCCCGUAAGGAACG [U7A G12C A14G A21C C24U G38A U54C C66A], the yeast fitness is at most 0.5.

Consider GUUCUGUUGGCGUAAUGGUAUCGCGUCUCGCUCCUAAGGAGAAGACUGCGGGUUCGAGUCCCGUAUGGAACG [C5U A21U C30G C66U], for which the yeast fitness was at most 0.5.

Turning to GUUCCGUUAGCGUACUGGUAACGCGUCUCCCUCCUAAGGAGAAGACUGCGGGUUCGAGUCCCGUACGGAACG [G9A A15C], the yeast fitness came out at 0.788.

Consider GUUCCGUUGGUGUGAUGGUAACGCGUAUCCCUCCUAAGGAGAAGACUACGGGAUCGAGUCGCGUACGGAACG [C11U A14G C27A G48A U53A C61G], for which the yeast fitness was at most 0.5.

Consider GUUCCGUGGGUGUAAUGGUAACGCGUCUCCCUCCUAAGGAGAAGACUGCGGGUUCGAGUCCCGAACGGACCG [U8G C11U U64A A70C], for which the yeast fitness was 0.619.

Consider GUUCCGUUGACGUAAUGAUAACGCGUCUCCCUCCUGAGGAGAAGACUGCGGGAUCGAGUCCCGUACGGAGCG [G10A G18A A36G U53A A70G], for which the yeast fitness was at most 0.5.

With GUCCCGUUAGCGUAAUAGUAACGCGUCUCCCUCCUAAGGAGAAGACUGCGGGUUCGAGUCCCGUACGGAACG [U3C G9A G17A], the yeast fitness is 0.798.

Take GUUCCGUUGGCGUAAUGGUAAGGCGUCUCCCUCCUAAGGAGACGACUGCGGGCUGGAGUCCCGUACGGAACG [C22G A43C U53C C55G]: the yeast fitness is at most 0.5.

For the variant GUCCCGUUGGCGUAAUGGUAACGUGUCUCCCUCCUAAGGAGCAGACUGCGGGUUCGAGUCCCGUACGGAACG [U3C C24U A42C], the yeast fitness came out at 0.663.

For the variant GUUCCGUUGGCGUAAUAGUAACGCGUCUCCCUCAUAAGGGGAAGACUGCGGGUUCGAGUCCCGUAUGGAACG [G17A C34A A40G C66U], the yeast fitness was determined as 0.524.

For the variant GUUCCGUUGGCGUAAUGGUAGCGCGUCUCCCUCCUAAGGAGAAGUCUGCGGGUUCGAGUCCCGUUCGGAACG [A21G A45U A65U], the yeast fitness worked out at 0.674.

Regarding GUUCCGUUGGCGUAAUGGUAACGCGUCUGCCUCCUAAGGAGAAGACUACGGGUUCGAGUCCCGUACGGAACG [C29G G48A], the yeast fitness was determined as 0.586.

For GGUCCGUUGGCGAAAUGGUAAUGCGUCUCCCUCCUAAGGAGAAGACUGCGGGUACGAGUCGCGUACGGCACG [U2G U13A C22U U54A C61G A69C], the yeast fitness is at most 0.5.

Consider GUUCCGUUGGCGUAAUGGUAGCGCGUCUCCCUCCUAAGGAGAAGGCUGCGGGUUCGAGUCCCGUACAGAACG [A21G A45G G67A], for which the yeast fitness turned out to be 1.

For GUUAGGUUGGCGUAAUGGUAACGCGUCUCCCUCCUAAGGAGAAGACUGCGGGUUCGAGUCCCGUACGGAACG [C4A C5G], the yeast fitness worked out at 0.571.

On to GUUCCGUUAGAGUAAUGGUAACGCGUCUCCCUCCUAAGGAGAAAAAUGCGGGUUCGAGUCCCGUACGGAACG [G9A C11A G44A C46A], for which the yeast fitness is at most 0.5.

As for GUUUCGUUGGCGUAAUGGUGACGCGUCUCCCUCCUAAGGUGAAGACUGCGGGUUCGAGUCCCGUACGGAGCG [C4U A20G A40U A70G], the yeast fitness was at most 0.5.

For the variant GUUCCGUUGGCGUAAUGGUCUCGCGUCUCCCUCCUAAGGAAAAGACUGCGGGUUCGAGUCCCGUACGGAACG [A20C A21U G41A], the yeast fitness is at most 0.5.

On to GUUCCGUUGGCGUAUUGGUAACGCGUCUCCCUCCUAAGGAGAGGACAGCGGGUUCGAGUCCCGUACGGAACG [A15U A43G U47A], for which the yeast fitness came to 0.547.

Consider GUUCCAUUGGCGUAAUGGUAACGCGUCUCCGUCCUAAGGAGACGACUGAGGGUCCGAGUCCCGUACGGAACG [G6A C31G A43C C49A U54C], for which the yeast fitness was at most 0.5.

Turning to GUUCCGUUGGCGUAAAGGUAACGCGUAUCCCUCCUAAGGAGAAGACUGCGGGUUCGAGUCCGGUACGGAACG [U16A C27A C62G], the yeast fitness is at most 0.5.

For GUUACGUUGGCGUAAUGCUAACGCGUCUACAUCCUAAGGAGAAGACUGCGGGUUCGGGUCCCGUACGGAACG [C4A G18C C29A C31A A57G], the yeast fitness is at most 0.5.

As to GUUUCGUUGGCGUAAAGGUCACGCGUCUCCCUCCUAAGGAGAAGACUGCGGGUUCGAGUCCCGUACGGAACG [C4U U16A A20C], the yeast fitness came to 0.58.
